Laboratory results reported in ChEMBL document CHEMBL4014298, “Discovery of a series of 8-(1-phenylpyrrolidin-2-yl)-6-carboxamide-2-morpholino-4H-chromen-4-one as PI3Kβ/δ inhibitors for the treatment of PTEN-deficient tumours” (Bioorg Med Chem Lett, 2017).

Assays:
[1] = Intrinsic clearance in human hepatocytes assessed per million cells; format: ADME, cell-based, Hepatocyte; settings: read-out: CLH
[2] = Apparent permeability across apical to basolateral side in human Caco2 cells; settings: Caco-2
[3] = Lipophilicity, log D of the compound at pH 7.4; settings: buffer
[4] = target: T1, Phosphatidylinositol 4,5-bisphosphate 3-kinase catalytic subunit beta isoform (Homo sapiens, UniProt P42338); test: Inhibition of PI3Kbeta in PTEN-deficient human MDA-MB-468 cells assessed as decrease in AKT phosphorylation at Ser473 measured after 2 hrs
T1 sequence (P42338 whole entry, canonical isoform): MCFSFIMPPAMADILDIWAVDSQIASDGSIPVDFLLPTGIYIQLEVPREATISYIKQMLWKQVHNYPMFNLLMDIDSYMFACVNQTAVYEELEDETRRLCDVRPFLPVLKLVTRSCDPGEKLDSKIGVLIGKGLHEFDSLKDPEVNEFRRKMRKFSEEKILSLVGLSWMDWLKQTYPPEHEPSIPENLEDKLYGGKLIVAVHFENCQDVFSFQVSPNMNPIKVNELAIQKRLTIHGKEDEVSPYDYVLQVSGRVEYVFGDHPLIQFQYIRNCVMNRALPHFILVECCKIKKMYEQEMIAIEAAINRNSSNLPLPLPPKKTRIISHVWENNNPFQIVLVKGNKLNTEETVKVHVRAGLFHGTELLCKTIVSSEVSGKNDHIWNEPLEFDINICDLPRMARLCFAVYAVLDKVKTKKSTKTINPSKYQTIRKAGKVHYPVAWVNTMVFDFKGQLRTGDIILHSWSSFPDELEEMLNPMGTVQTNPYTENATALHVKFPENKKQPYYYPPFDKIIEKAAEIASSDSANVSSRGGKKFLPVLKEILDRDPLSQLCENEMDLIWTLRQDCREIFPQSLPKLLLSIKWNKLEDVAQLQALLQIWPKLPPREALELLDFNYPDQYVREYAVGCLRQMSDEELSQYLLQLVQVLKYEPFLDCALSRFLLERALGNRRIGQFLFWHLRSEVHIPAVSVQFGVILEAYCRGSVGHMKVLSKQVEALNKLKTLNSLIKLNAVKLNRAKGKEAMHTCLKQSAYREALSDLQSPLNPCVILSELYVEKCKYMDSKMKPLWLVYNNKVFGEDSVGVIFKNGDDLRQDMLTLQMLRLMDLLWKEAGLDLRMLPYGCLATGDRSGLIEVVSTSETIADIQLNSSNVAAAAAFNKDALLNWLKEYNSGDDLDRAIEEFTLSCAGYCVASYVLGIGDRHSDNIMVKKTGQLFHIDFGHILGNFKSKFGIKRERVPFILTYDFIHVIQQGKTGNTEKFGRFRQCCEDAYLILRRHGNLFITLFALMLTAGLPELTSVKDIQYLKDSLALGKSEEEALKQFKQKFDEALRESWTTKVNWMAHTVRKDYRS

[5] = Inhibition of PI3Kalpha mutant in human BT474 cells assessed as decrease in AKT phosphorylation at Thr308 after 2 hrs; format: cell-based; settings: BT-474, 2 h
[6] = AUC in mouse at 30 umol/kg, po; format: ADME; settings: in vivo
Homo sapiens = species: Homo sapiens; test: Selectivity ratio of IC50 for PI3Kalpha mutant in human BT474 cells to IC50 for PI3Kbeta in PTEN-deficient human MDA-MB-468 cells; format: cell-based
Method in brief: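 Ratio of two cellular IC50s. PI3Kα IC50 is from inhibition of AKT Thr308 phosphorylation in PIK3CA-mutant human breast ductal carcinoma BT474 cells. PI3Kβ IC50 is from inhibition of AKT Ser473 phosphorylation in PTEN-null breast adenocarcinoma MDA-MB-468 cells.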

[7] = target: Phosphatidylinositol 4,5-bisphosphate 3-kinase catalytic subunit gamma isoform (Homo sapiens, UniProt P48736); test: Inhibition of recombinant human PI3Kgamma using PIP2 as substrate preincubated for 20 mins followed by substrate addition measured after 80 mins in presence of ATP by Kinase Glo luminescence assay
Sequence of Phosphatidylinositol 4,5-bisphosphate 3-kinase catalytic subunit gamma isoform (P48736 whole entry, canonical isoform): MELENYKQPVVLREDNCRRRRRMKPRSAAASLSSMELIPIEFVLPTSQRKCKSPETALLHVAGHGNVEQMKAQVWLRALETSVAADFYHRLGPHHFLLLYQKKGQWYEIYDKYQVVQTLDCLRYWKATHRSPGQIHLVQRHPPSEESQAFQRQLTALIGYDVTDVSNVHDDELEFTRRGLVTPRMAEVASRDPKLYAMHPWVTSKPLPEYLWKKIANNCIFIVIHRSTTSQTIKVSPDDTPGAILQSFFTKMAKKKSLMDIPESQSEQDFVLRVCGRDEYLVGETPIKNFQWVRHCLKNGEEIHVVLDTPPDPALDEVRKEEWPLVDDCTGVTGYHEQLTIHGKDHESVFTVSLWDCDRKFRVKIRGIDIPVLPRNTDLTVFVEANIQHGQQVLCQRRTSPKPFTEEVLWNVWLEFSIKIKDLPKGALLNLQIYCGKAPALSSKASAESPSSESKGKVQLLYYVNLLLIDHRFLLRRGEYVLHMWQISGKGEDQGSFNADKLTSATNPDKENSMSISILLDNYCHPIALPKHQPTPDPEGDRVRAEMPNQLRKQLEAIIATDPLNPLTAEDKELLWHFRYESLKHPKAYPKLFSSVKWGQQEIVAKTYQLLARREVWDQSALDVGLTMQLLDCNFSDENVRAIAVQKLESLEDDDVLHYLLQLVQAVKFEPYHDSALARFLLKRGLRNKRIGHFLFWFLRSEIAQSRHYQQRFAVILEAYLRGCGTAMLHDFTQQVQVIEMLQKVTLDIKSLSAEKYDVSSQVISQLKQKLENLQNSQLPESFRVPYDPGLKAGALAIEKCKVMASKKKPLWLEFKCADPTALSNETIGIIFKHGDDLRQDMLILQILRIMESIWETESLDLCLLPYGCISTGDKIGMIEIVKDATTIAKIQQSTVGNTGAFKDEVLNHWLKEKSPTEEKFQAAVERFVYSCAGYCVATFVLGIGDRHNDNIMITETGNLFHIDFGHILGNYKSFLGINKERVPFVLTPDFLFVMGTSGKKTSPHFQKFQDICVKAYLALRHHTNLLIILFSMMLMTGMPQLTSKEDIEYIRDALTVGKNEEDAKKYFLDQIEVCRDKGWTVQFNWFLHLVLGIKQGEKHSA
Method in brief: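 Enzyme IC50 against PI3Kγ, single determination (n=1).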

[8] = target: T2, Phosphatidylinositol 4,5-bisphosphate 3-kinase catalytic subunit delta isoform (Homo sapiens, UniProt O00329); test: Inhibition of recombinant human PI3Kdelta using PIP2 as substrate preincubated for 20 mins followed by substrate addition measured after 80 mins in presence of ATP by Kinase Glo luminescence assay
T2 sequence (O00329 whole entry): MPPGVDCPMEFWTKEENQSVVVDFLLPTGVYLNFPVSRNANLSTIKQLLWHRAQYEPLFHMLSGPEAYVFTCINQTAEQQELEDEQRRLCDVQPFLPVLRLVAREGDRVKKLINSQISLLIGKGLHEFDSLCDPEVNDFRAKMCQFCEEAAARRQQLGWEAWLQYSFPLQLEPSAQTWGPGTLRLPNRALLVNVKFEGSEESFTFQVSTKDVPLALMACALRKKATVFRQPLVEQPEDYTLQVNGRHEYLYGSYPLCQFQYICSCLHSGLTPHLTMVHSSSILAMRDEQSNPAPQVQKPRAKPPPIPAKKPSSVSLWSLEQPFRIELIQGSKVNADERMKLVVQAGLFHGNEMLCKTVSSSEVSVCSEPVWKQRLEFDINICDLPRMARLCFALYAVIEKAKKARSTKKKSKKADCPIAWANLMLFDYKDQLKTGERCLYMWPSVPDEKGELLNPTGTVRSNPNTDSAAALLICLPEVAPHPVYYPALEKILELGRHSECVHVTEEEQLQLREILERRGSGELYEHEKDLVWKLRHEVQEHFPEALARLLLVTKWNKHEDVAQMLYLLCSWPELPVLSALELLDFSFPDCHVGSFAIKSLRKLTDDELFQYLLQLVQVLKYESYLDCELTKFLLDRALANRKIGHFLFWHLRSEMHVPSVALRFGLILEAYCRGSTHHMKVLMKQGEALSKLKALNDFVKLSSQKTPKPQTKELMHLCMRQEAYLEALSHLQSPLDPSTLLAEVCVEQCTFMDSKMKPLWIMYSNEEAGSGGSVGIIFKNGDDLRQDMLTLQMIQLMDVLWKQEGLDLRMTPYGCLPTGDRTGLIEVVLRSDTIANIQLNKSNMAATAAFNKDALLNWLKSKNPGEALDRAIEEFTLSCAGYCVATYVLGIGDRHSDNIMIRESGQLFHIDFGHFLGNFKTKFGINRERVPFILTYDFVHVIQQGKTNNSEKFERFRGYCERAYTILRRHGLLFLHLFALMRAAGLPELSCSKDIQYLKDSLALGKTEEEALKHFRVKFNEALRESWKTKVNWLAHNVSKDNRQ

[9] = target: Phosphatidylinositol 4,5-bisphosphate 3-kinase catalytic subunit alpha isoform (Homo sapiens, UniProt P42336); test: Inhibition of recombinant human PI3Kalpha using PIP2 as substrate preincubated for 20 mins followed by substrate addition measured after 80 mins in presence of ATP by Kinase Glo luminescence assay
Sequence of Phosphatidylinositol 4,5-bisphosphate 3-kinase catalytic subunit alpha isoform (P42336 whole entry, canonical isoform): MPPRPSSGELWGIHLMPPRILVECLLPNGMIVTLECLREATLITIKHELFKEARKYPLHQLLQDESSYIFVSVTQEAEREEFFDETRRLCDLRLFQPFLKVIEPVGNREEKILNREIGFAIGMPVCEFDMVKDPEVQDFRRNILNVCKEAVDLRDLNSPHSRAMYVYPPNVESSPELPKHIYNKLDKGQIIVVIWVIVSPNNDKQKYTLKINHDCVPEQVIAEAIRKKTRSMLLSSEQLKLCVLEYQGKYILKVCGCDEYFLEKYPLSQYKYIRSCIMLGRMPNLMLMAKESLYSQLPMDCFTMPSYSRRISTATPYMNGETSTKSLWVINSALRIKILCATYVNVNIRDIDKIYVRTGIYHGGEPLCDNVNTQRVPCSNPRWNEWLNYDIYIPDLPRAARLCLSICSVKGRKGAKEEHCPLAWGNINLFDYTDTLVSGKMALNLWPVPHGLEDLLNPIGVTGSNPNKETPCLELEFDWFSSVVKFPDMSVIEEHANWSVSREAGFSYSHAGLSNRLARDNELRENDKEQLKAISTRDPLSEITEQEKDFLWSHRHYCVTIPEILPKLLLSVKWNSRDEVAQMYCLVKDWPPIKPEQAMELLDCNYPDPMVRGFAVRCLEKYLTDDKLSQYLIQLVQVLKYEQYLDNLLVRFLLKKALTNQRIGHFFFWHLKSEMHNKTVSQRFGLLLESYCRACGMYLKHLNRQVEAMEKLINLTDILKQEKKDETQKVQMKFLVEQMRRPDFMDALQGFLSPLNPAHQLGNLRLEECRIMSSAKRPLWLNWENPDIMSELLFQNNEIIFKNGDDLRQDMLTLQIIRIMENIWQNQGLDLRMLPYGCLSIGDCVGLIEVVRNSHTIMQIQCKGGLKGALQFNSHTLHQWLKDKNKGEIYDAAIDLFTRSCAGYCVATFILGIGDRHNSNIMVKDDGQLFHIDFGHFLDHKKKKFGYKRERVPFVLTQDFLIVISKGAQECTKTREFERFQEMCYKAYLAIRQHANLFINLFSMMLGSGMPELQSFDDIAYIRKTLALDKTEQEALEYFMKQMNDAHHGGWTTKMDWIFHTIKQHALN

[10] = target: T1, Phosphatidylinositol 4,5-bisphosphate 3-kinase catalytic subunit beta isoform; test: Inhibition of recombinant human PI3Kbeta using PIP2 as substrate preincubated for 20 mins followed by substrate addition measured after 80 mins in presence of ATP by Kinase Glo luminescence assay
[11] = Fraction unbound in human plasma; format: ADME, cell-free
Method in brief: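 Plasma protein binding in mouse, dog or human plasma, reported as fraction unbound (%).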

[12] = Volume of distribution at steady state in mouse blood at 5 umol/kg, iv or 30 umol/kg, po; format: ADME, organism-based; settings: read-out: Vdss
[13] = Oral bioavailability in mouse blood at 30 umol/kg; format: ADME, organism-based
[14] = Clearance in mouse blood at 5 umol/kg, iv or 30 umol/kg, po; format: ADME, organism-based
[15] = Intrinsic clearance in mouse hepatocytes assessed per million cells; format: ADME, cell-based, Hepatocyte; settings: read-out: CLH
Method in brief: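 Intrinsic clearance measured in mouse or dog hepatocytes, expressed as CL_int in […].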

SMILES | hepatocyte CLint [1] [µL/min/1e6 cells] | Papp A→B [2] [×10⁻⁶ cm/s] | logD [3] | IC50 [4] [nM] | IC50 [5] [nM] | AUC [6] [µM·h] | IC50 [7] [nM] | IC50 [8] [nM] | IC50 [9] [nM] | IC50 [10] [nM] | fraction unbound [11] | Vd [12] [L/kg] | bioavailability [13] [%] | clearance [14] [mL/min/kg] | hepatocyte CLint [15] [µL/min/1e6 cells] | Ratio IC50 (Homo sapiens)
Cc1cc([C@@H](C)Nc2ccccc2)c2nc(N3CCOCC3)cc(=O)n2c1 | – | – | 3.6 | – | – | – | – | – | – | – | – | – | – | – | – | –
O=C(c1cc(C2CCCN2c2cc(F)cc(F)c2)c2oc(N3CCOCC3)cc(=O)c2c1)N1CCC(O)CC1 (racemic) | < 3 | – | 2.3 | 3 | 630 | – | – | – | – | – | – | – | – | – | – | –
CN(C)C(=O)c1cc(C2CCCN2c2ccccc2)c2oc(N3CCOCC3)cc(=O)c2c1 (racemic) | 11 | – | – | – | 480 | 6 | – | – | – | – | – | – | – | – | – | –
CN(CCO)C(=O)c1cc(C2CCCN2c2cc(F)cc(F)c2)c2oc(N3CCOCC3)cc(=O)c2c1 (racemic) | 4 | 2.6 | 2 | 2 | 870 | 0.3 | – | – | – | – | – | – | – | – | – | –
O=C(c1cc(C2CCCN2c2ccc(F)cc2)c2oc(N3CCOCC3)cc(=O)c2c1)N1CCOCC1 (single isomer, unassigned) | 8 | – | 2.2 | 4.5 | 1200 | – | – | – | – | – | – | – | – | – | – | –

Further compounds by falling IC50 [5], results first:

hepatocyte CLint [1] [µL/min/1e6 cells] | Papp A→B [2] [×10⁻⁶ cm/s] | logD [3] | IC50 [4] [nM] | IC50 [5] [nM] | AUC [6] [µM·h] | IC50 [7] [nM] | IC50 [8] [nM] | IC50 [9] [nM] | IC50 [10] [nM] | fraction unbound [11] | Vd [12] [L/kg] | bioavailability [13] [%] | clearance [14] [mL/min/kg] | hepatocyte CLint [15] [µL/min/1e6 cells] | SMILES | Ratio IC50 (Homo sapiens)
6 | 14 | 2.2 | 2.8 | 300 | 1.7 | 340 | 5.1 | 19 | 6.1 | 0.11 | 0.9 | 18 | 47 | 134 | O=C(c1cc([C@H]2CCCN2c2cccc(F)c2)c2oc(N3CCOCC3)cc(=O)c2c1)N1CCOCC1 | –
11 | 3.3 | 2.3 | 2.3 | 250 | – | – | – | – | – | – | – | – | – | – | CN1CCN(C(=O)c2cc([C@H]3CCCN3c3cc(F)cc(F)c3)c3oc(N4CCOCC4)cc(=O)c3c2)CC1 | –
14 | – | – | 3.4 | 180 | 1 | 330 | 8.2 | 24 | 6.7 | – | – | – | – | – | CN(C)C(=O)c1cc([C@H]2CCCN2c2ccc(F)cc2)c2oc(N3CCOCC3)cc(=O)c2c1 | 50
17 | 33 | 2.7 | 1.2 | 150 | 2.4 | – | – | – | – | – | – | – | – | – | CN(C)C(=O)c1cc(C2CCCN2c2cc(F)cc(F)c2)c2oc(N3CCOCC3)cc(=O)c2c1 (racemic) | –
15 | – | 2.5 | 1.2 | 91 | – | – | – | – | – | – | – | – | – | – | CN(C)C(=O)c1cc([C@H]2CCCN2c2cccc(F)c2)c2oc(N3CCOCC3)cc(=O)c2c1 | –
